According to ChEMBL document CHEMBL1143767, “Identification, biological activity, and mechanism of the anti-ischemic quinolone analog” (2007):
Values after ≈ are worked out from the molar mass of the structure shown.

Experiments:
[1] = system: Rattus norvegicus; assay: Antiischemic effect in Sprague-Dawley rat focal ischemic sroke model assessed as reduction of infract size in brain at 0.01 mg/kg, ip after 24 hrs under pre-ischemic conditions; type: functional; parameters: scale not given: the % may be the effect or the level left; details: route intraperitoneal
Method in brief: (§1)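 Rat MCAO with 2 h ischemia and 22 h reperfusion, pre-ischemic regimen. Compound was given ip three times: 3 h and 1 h before, and 1 h after, MCA occlusion. Brains were removed 24 h after ischemia, cut into seven slices, and stained with TTC. Infarct volume was measured by computer-assisted planimetry and expressed as % reduction versus vehicle-treated rats.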

[2] = system: Serratia marcescens; assay: Antibacterial activity against Serratia marcescens ATCC 27117 after 16 to 18 hrs by agar dilution method; type: functional
Method in brief: (§2)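 Agar dilution MIC per CLSI on Mueller Hinton agar. Stocks were diluted in DMSO or 0.1 M NaOH as a twofold series, with final concentrations 0.06–128. Plates were spotted at 10⁴ cfu/spot and incubated in ambient air at 36 °C for 16–18 h. MIC was the lowest concentration that prevented visible growth.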

[3] = system: Staphylococcus epidermidis; assay: Antibacterial activity against Staphylococcus epidermidis ATCC 12228 after 16 to 18 hrs by agar dilution method; type: functional
Method in brief: (§3)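 Agar dilution MIC following CLSI guidance. E. faecalis was grown on Brain–Heart Infusion agar and the other strains on Mueller Hinton agar. Compounds were diluted in DMSO or 0.1 M NaOH in twofold steps to give final concentrations of 0.06–128 µg/mL. Inocula of 10^4 cfu/spot were incubated 16–18 h at 36 °C in ambient air. MIC was taken as the lowest concentration preventing visible growth.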

[4] = system: Rattus norvegicus; assay: Antiischemic effect in Sprague-Dawley rat focal ischemic sroke model assessed as reduction of infract size in brain at 0.01 mg/kg, ip after 24 hrs under post-ischemic conditions; parameters: scale not given: the % may be the effect or the level left; details: route intraperitoneal
[5] = system: Rattus norvegicus; assay: Cardioprotective effect in Sprague-Dawley rat myocardial infarction model assessed as reduction of infract area in heart at 0.001 mg/kg, ip; type: functional; parameters: scale not given: the % may be the effect or the level left; details: route intraperitoneal
Method in brief: (§4)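 Male Sprague–Dawley rats (260–290 g) were anesthetized with ketamine ([…]) and xylazine (5 mg/kg). A single ip dose was given 1 h before regional myocardial ischemia (30 min), followed by 3 h reperfusion. After 1% Evans blue, the left ventricle was cut into two slices and stained with TTC. Infarct size was expressed as % of area at risk versus vehicle, using Student's t-test (P < 0.05).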

[6] = system: SH-SY5Y; assay: Enhancement of cell viability of human SH-SY5Y cells at 0.1 uM after 24 hrs by MTS assay relative to control; type: functional
Method in brief: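 SH-SY5Y neuroblastoma cells were grown in 1:1 EMEM/F12K with 10% heat-inactivated FBS at 37 °C, 5% CO2. After 1 day, cells were pretreated with compound at 0.1 µM for 2 h, then exposed to 200 µM H2O2 for 24 h. Viability was read by MTS (3 h, 37 °C, OD 490 nm) as a percentage of control. At least two independent experiments, each in triplicate.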

[7] = system: Enterobacter cloacae; assay: Antibacterial activity against Enterobacter cloacae ATCC 13047 after 16 to 18 hrs by agar dilution method; type: functional
[8] = system: Rattus norvegicus; assay: Antiischemic effect in Sprague-Dawley rat focal ischemic sroke model assessed as reduction of infract size in brain at 0.001 mg/kg, ip after 24 hrs under pre-ischemic conditions; type: functional; parameters: scale not given: the % may be the effect or the level left; details: route intraperitoneal; method in brief: as §1
[9] = system: Staphylococcus aureus; assay: Antibacterial activity against Staphylococcus aureus ATCC 25923 after 16 to 18 hrs by agar dilution method; type: functional; method in brief: as §3
[10] = system: Rattus norvegicus; assay: Cardioprotective effect in Sprague-Dawley rat myocardial infarction model assessed as reduction of infract area in heart at 0.01 mg/kg, ip; type: functional; parameters: scale not given: the % may be the effect or the level left; details: route intraperitoneal; method in brief: as §4
[11] = system: Bacillus subtilis; assay: Antimicrobial activity against Bacillus subtilis ATCC 6633 after 16 to 18 hrs by agar dilution method; type: functional; method in brief: as §2
[12] = system: Rattus norvegicus; assay: Cardioprotective effect in Sprague-Dawley rat myocardial infarction model assessed as reduction of infract size in heart at 0.001 mg/kg, ip; type: functional; parameters: scale not given: the % may be the effect or the level left; details: route intraperitoneal; method in brief: as §4
[13] = system: Rattus norvegicus; assay: Cardioprotective effect in Sprague-Dawley rat myocardial infarction model assessed as reduction of infract size in heart at 0.01 mg/kg, ip; type: functional; parameters: scale not given: the % may be the effect or the level left; details: route intraperitoneal; method in brief: as §4
[14] = system: Enterococcus faecalis; assay: Antibacterial activity against Enterococcus faecalis ATCC 29212 after 16 to 18 hrs by agar dilution method; type: functional; method in brief: as §3
[15] = system: Rattus norvegicus; assay: Antiischemic effect in Sprague-Dawley […] sroke model assessed as reduction of infract size in brain at 0.1 mg/kg, ip after 24 hrs under pre-ischemic conditions; type: functional; parameters: scale not given: the % may be the effect or the level left; details: route intraperitoneal; method in brief: as §1
[16] = system: Rattus norvegicus; assay: Cardioprotective effect in Sprague-Dawley rat myocardial infarction model assessed as reduction of infract area in heart at 0.1 mg/kg, ip; type: functional; parameters: scale not given: the % may be the effect or the level left; details: route intraperitoneal; method in brief: as §4
[17] = system: SH-SY5Y; assay: Cell viability of human SH-SY5Y cells at 0.1 uM after 24 hrs by MTS assay; type: functional
Method in brief: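 SH-SY5Y cells were grown in 1:1 EMEM/F12K with 10% heat-inactivated FBS at 37 °C and 5% CO₂. One day after plating, cells were pretreated with compound for 2 h, then exposed to hydrogen peroxide for 24 h. MTS reagent was added for 3 h at 37 °C and OD read at 490 nm. Viability is % of control, from at least two independent experiments in triplicate.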

[18] = system: Escherichia coli; assay: Antibacterial activity against Escherichia coli ATCC 25922 after 16 to 18 hrs by agar dilution method; type: functional; method in brief: as §3

| Compound | MIC [2] [µg/mL] | MIC [3] [µg/mL] | MIC [9] [µg/mL] | MIC [11] [µg/mL] | MIC [14] [µg/mL] | Activity [17] [%] | other results |
| --- | --- | --- | --- | --- | --- | --- | --- |
| O=C(O)c1cn(C2CC2)c2cc(N3CCNCC3)ccc2c1=O | 4 (≈ 12.8 µM) | 16 (≈ 51.1 µM) | 32 (≈ 102 µM) | 8 (≈ 25.5 µM) | 64 (≈ 204 µM) | 61.7 | Activity [1]: 32.1%; Activity [4]: 8.9%; Activity [5]: 62.1%; Activity [6]: 42%; MIC [7]: 1 µg/mL (≈ 3.19 µM); Activity [8]: 9.6%; Activity [10]: 53.1%; Activity [12]: 14.2%; Activity [13]: 26.6%; Activity [15]: 5.3%; Activity [16]: 78.3%; MIC [18]: 0.5 µg/mL (≈ 1.6 µM) |
| O=C(O)c1cn(C2CC2)c2cc(C3CCNCC3)c(F)cc2c1=O | – | – | – | – | – | 42.4 | – |
| O=C(O)c1cn(C2CC2)c2cc(N3CCNCC3)c(F)cc2c1=S | – | – | – | – | – | 27.1 | – |
| O=C(O)c1cn(C2CC2)c2cc(N3CCNCC3)c(F)cc2c1=O [CIPROFLOXACIN] | 0.125 (≈ 0.377 µM) | 1 (≈ 3.02 µM) | 2 (≈ 6.04 µM) | 1 (≈ 3.02 µM) | 2 (≈ 6.04 µM) | 46.5 | – |
| O=C(O)c1cn(C2CC2)c2ccccc2c1=O | – | – | – | – | – | 39 | – |
| O=C(O)c1cn(C2CC2)c2cc(N3CCCCC3)c(F)cc2c1=O | – | – | – | – | – | 44.1 | – |
| Cc1c(C(=O)O)c(=O)c2cc(F)c(N3CCNCC3)cc2n1C1CC1 | – | – | – | – | – | 49.9 | – |
| O=c1ccn(C2CC2)c2cc(N3CCNCC3)c(F)cc12 | 1 (≈ 3.48 µM) | 8 (≈ 27.8 µM) | 16 (≈ 55.7 µM) | 8 (≈ 27.8 µM) | 8 (≈ 27.8 µM) | 57.4 | Activity [6]: 33%; MIC [7]: 0.5 µg/mL (≈ 1.74 µM); MIC [18]: < 0.12 µg/mL |
| O=C(O)c1cn(C2CC2)c2ccc(F)cc2c1=O | – | – | – | – | – | 45.1 | – |
